# Test results taken from PMC7534582 (Cancer cell, 2019).
# Key:
# Assay type in all cases: cell-based, human
# [1] = tested on: SIRT3 depleted HBL1 cells; assay: Rescue of proliferation arrest caused by SIRT3 depletion; details: HBL1, Figure S5D
# [2] = tested on: DLBCL cells with SIRT3 shRNA; assay: Rescue of autophagy; details: DMKG 4 mM for 3-4 hr
# Outline: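 DLBCL cells carrying SIRT3 or control shRNA were incubated with test compound (4 mM) for 3-4 hr, then collected for Western blot with LC3 and SIRT3 antibodies. Detection used a peroxidase-conjugated secondary antibody and enhanced chemiluminescence. LC3II/LC3I ratios were obtained by densitometry and normalized to control cells.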
# [3] = tested on: SIRT3 depleted Karpas 422 cells; assay: Rescue of proliferation arrest caused by SIRT3 depletion; details: Karpas 422, 4-day exposure
# Outline: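 Karpas 422 cells were infected with YFP-carrying lentivirus bearing SIRT3 or control shRNA and exposed for 4 days to test compounds, alone or combined. Viable YFP+ (transduced) and YFP− (non-transduced) populations were quantified by flow cytometry. Abundance was normalized to the first time point.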
# [4] = tested on: SIRT3 depleted OCI-LY1 cells; assay: Rescue of proliferation arrest caused by SIRT3 depletion; details: OCI-LY1, Figure S5C
SMILES,Rescue of proliferation arrest caused by SIRT3 depletion [1],Rescue of LC3II/LC3I ratios (autophagy) after SIRT3 depletion [2],Rescue of proliferation arrest caused by SIRT3 depletion [3],Rescue of proliferation arrest caused by SIRT3 depletion [4]
"COC(=O)C(C)=O [MP, methyl-pyruvate]",required both DMKG and MP,,,
"COC(=O)CCC(=O)C(=O)OC [DMKG, dimethyl-αKG]",required both DMKG and MP,rescued LC3II/LC3I ratios,DMKG alone rescued,DMKG alone rescued
